ChEMBL document CHEMBL1153046, “Synthesis and antitumor activity of substituted triazolo[4,3-a]pyrimidin-6-sulfonamide with an incorporated thiazolidinone moiety” (2009)

Legend:
Assay type in all cases: functional
[1] = system: HOP-92; assay: Growth inhibition of human HOP92 cells after 48 hrs by sulforhodamine B assay; conditions: HOP-92, 48 h
How it was run: (§1)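 NCI 60-cell-line panel. Cells are grown in RPMI1640 with 5% fetal calf serum and 2 mM L-glutamine, seeded at a density set by growth characteristics, and preincubated 24 h. Compound is tested at a minimum of five concentrations at 10-fold dilution, with 48 h continuous exposure. Viability is read by sulforhodamine B protein assay. GI50, TGI and LC50 come from dose-response curves.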

[2] = system: OVCAR-5; assay: Growth inhibition of human OVCAR5 cells after 48 hrs by sulforhodamine B assay; conditions: OVCAR-5, 48 h; how it was run: as §1
[3] = system: TK-10; assay: Growth inhibition of human TK10 cells after 48 hrs by sulforhodamine B assay; conditions: TK-10, 48 h
How it was run: (§2)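 NCI 60-cell-line panel (nine cancer types), with cells grown in RPMI1640 plus 5% fetal calf serum and 2 mM L-glutamine. Cells are seeded at a density that depends on the line and preincubated 24 h. Compounds are then applied at a minimum of five 10-fold dilutions over a 5-log range with 48 h continuous exposure. Viability is read by SRB protein assay, and GI50 is derived from dose-response curves in units of 10^-5 M.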

[4] = system: SF-268; assay: Growth inhibition of human SF268 cells after 48 hrs by sulforhodamine B assay; conditions: SF-268, 48 h; how it was run: as §1
[5] = system: SN12C; assay: Growth inhibition of human SN12C cells after 48 hrs by sulforhodamine B assay; how it was run: as §1
[6] = system: NCI-H460; assay: Growth inhibition of human NCI-H460 cells after 48 hrs by sulforhodamine B assay; conditions: NCI-H460, 48 h; how it was run: as §1
[7] = system: CCRF-CEM; assay: Growth inhibition of human CCRF-CEM cells after 48 hrs by sulforhodamine B assay; how it was run: as §1
[8] = system: HL-60(TB); assay: Growth inhibition of human HL-60(TB) cells after 48 hrs by sulforhodamine B assay; conditions: HL-60, 48 h
How it was run: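 NCI 60-cell-line panel. Cells were grown in RPMI1640 with 5% fetal calf serum and 2 mM L-glutamine, seeded at a density suited to each line, and preincubated 24 h. Compounds were tested at a minimum of five concentrations at 10-fold dilutions over a 5-log range, with 48 h continuous exposure. Growth was read by sulforhodamine B protein staining, and GI50 was taken from dose-response curves.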

[9] = system: IGROV-1; assay: Growth inhibition of human IGROV1 cells after 48 hrs by sulforhodamine B assay; conditions: IGROV-1, 48 h; how it was run: as §1
[10] = system: U-251; assay: Growth inhibition of human U251 cells after 48 hrs by sulforhodamine B assay; conditions: U-251, 48 h; how it was run: as §2
[11] = system: OVCAR-4; assay: Growth inhibition of human OVCAR4 cells after 48 hrs by sulforhodamine B assay; conditions: OVCAR-4, 48 h; how it was run: as §1
[12] = system: KM12; assay: Growth inhibition of human KM12 cells after 48 hrs by sulforhodamine B assay; conditions: KM12, 48 h; how it was run: as §1
[13] = system: UACC-257; assay: Growth inhibition of human UACC257 cells after 48 hrs by sulforhodamine B assay; conditions: UACC-257, 48 h; how it was run: as §2
[14] = system: NCI-H23; assay: Growth inhibition of human NCI-H23 cells after 48 hrs by sulforhodamine B assay; conditions: NCI-H23, 48 h; how it was run: as §1
[15] = system: NCI-H322M; assay: Growth inhibition of human NCI-H322M cells after 48 hrs by sulforhodamine B assay; how it was run: as §1
[16] = system: SNB-19; assay: Growth inhibition of human SNB19 cells after 48 hrs by sulforhodamine B assay; conditions: SNB-19, 48 h; how it was run: as §2
[17] = system: COLO 205; assay: Growth inhibition of human COLO205 cells after 48 hrs by sulforhodamine B assay; conditions: COLO 205, 48 h; how it was run: as §1
[18] = system: RXF 393; assay: Growth inhibition of human RXF393 cells after 48 hrs by sulforhodamine B assay; conditions: RXF 393, 48 h; how it was run: as §1
[19] = system: SK-MEL-5; assay: Growth inhibition of human SK-MEL-5 cells after 48 hrs by sulforhodamine B assay; conditions: SK-MEL-5, 48 h; how it was run: as §1
[20] = system: HCT-116; assay: Growth inhibition of human HCT116 cells after 48 hrs by sulforhodamine B assay; conditions: HCT-116, 48 h; how it was run: as §1
[21] = system: HCC 2998; assay: Growth inhibition of human HCC2998 cells after 48 hrs by sulforhodamine B assay; conditions: HCC 2998, 48 h; how it was run: as §1
[22] = system: SF-295; assay: Growth inhibition of human SF295 cells after 48 hrs by sulforhodamine B assay; conditions: SF-295, 48 h; how it was run: as §1
[23] = system: HT-29; assay: Growth inhibition of human HT-29 cells after 48 hrs by sulforhodamine B assay; conditions: HT-29, 48 h; how it was run: as §1
[24] = system: SNB-75; assay: Growth inhibition of human SNB75 cells after 48 hrs by sulforhodamine B assay; conditions: SNB-75, 48 h; how it was run: as §2
[25] = system: UACC-62; assay: Growth inhibition of human UACC62 cells after 48 hrs by sulforhodamine B assay; conditions: UACC-62, 48 h; how it was run: as §2
[26] = system: SK-OV-3; assay: Growth inhibition of human SKOV3 cells after 48 hrs by sulforhodamine B assay; conditions: SK-OV-3, 48 h; how it was run: as §1
[27] = system: MCF7; assay: Antiproliferative activity against human MCF7 cells assessed as cell growth at 100 uM after 48 hrs by alamar blue assay; conditions: MCF7, 48 h, read-out: Activity
How it was run: (§3)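 NCI three-cell-line primary screen. Cells are seeded and preincubated in microtiter plates. Compound is added at a single 10^-4 M concentration and cultures are incubated 48 h. The end-point is read with alamar blue. Results are given as percent growth relative to untreated control cells.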

[28] = system: SW-620; assay: Growth inhibition of human SW620 cells after 48 hrs by sulforhodamine B assay; conditions: SW-620, 48 h; how it was run: as §2
[29] = system: NCI-H460; assay: Antiproliferative activity against human NCI-H460 cells assessed as cell growth at 100 uM after 48 hrs by alamar blue assay; conditions: NCI-H460, 48 h, read-out: Activity; how it was run: as §3
[30] = read-out: LC50 (the source's name)

For COc1ccc(/C=N/c2nc3[nH]nc(C)n3c(=O)c2S(=O)(=O)NN2C(=O)C(CN3CCOCC3)SC2c2ccc(OC)cc2)cc1 (centres undefined), which GI50 [1] is on record?
The GI50 was 36.3 µM.

What about the LC50 [1] of the same compound?
The LC50 was > 100 µM.

And the TGI [1]?
Its TGI is > 100 µM.

And the GI50 [2]?
The GI50 was > 100 µM.

What about the LC50 (concentration causing 50% net cell kill) [2] of the same compound?
Its LC50 (concentration causing 50% net cell kill) is > 100 µM.

What about the TGI [2] of the same compound?
The TGI was > 100 µM.

And the GI50 [3]?
Its GI50 is 40.1 µM.

What about the LC50 [3] of the same compound?
Its LC50 is > 100 µM.

What about the TGI [3] of the same compound?
The TGI was > 100 µM.

What about the GI50 [4] of the same compound?
Its GI50 is > 100 µM.

What about the TGI [4] of the same compound?
The TGI was > 100 µM.

What about the CC50 [4, 30] of the same compound?
The CC50 was > 100 µM.

And the GI50 [5]?
Its GI50 is 55.1 µM.

What about the LC50 [5] of the same compound?
The LC50 was > 100 µM.

And the TGI [5]?
The TGI was > 100 µM.

And the GI50 [6]?
The GI50 was 87.7 µM.

What about the TGI [6] of the same compound?
The TGI was > 100 µM.

What about the GI50 [7] of the same compound?
Its GI50 is 25.8 µM.

And the TGI [7]?
The TGI was 78.9 µM.

What about the GI50 [8] of the same compound?
Its GI50 is 9.8 µM.

And the LC50 [8]?
Its LC50 is 74.3 µM.

And the TGI [8]?
Its TGI is 27.2 µM.

What about the GI50 [9] of the same compound?
Its GI50 is 26 µM.

What about the LC50 [9] of the same compound?
The LC50 was > 100 µM.

What about the TGI [9] of the same compound?
Its TGI is 97.4 µM.

What about the GI50 [10] of the same compound?
The GI50 was 40.4 µM.

And the LC50 [10]?
Its LC50 is > 100 µM.

And the TGI [10]?
Its TGI is > 100 µM.

And the GI50 [11]?
Its GI50 is 94.4 µM.

What about the LC50 [11] of the same compound?
Its LC50 is > 100 µM.

What about the TGI [11] of the same compound?
Its TGI is > 100 µM.

And the GI50 [12]?
The GI50 was 36.1 µM.

And the GI50 [13]?
The GI50 was 32.2 µM.

What about the LC50 [13] of the same compound?
The LC50 was > 100 µM.

And the TGI [13]?
The TGI was > 100 µM.

What about the GI50 [14] of the same compound?
Its GI50 is 87.8 µM.

What about the TGI [14] of the same compound?
The TGI was > 100 µM.

And the GI50 [15]?
The GI50 was 39.8 µM.

What about the TGI [15] of the same compound?
Its TGI is > 100 µM.

What about the GI50 [16] of the same compound?
Its GI50 is > 100 µM.

And the TGI [16]?
Its TGI is > 100 µM.

What about the GI50 [17] of the same compound?
Its GI50 is 66.2 µM.

And the TGI [17]?
Its TGI is > 100 µM.

And the GI50 [18]?
The GI50 was 15 µM.

What about the TGI [18] of the same compound?
The TGI was > 100 µM.

What about the CC50 [18, 30] of the same compound?
The CC50 was > 100 µM.

And the GI50 [19]?
Its GI50 is 19 µM.

What about the TGI [19] of the same compound?
Its TGI is > 100 µM.

What about the CC50 [19, 30] of the same compound?
The CC50 was > 100 µM.

What about the GI50 [20] of the same compound?
The GI50 was 29.7 µM.

What about the LC50 (concentration killing 50% of cells) [20] of the same compound?
The LC50 (concentration killing 50% of cells) was > 100 µM.

What about the TGI [20] of the same compound?
Its TGI is 97.3 µM.

And the GI50 [21]?
The GI50 was 22 µM.

And the LC50 [21]?
Its LC50 is > 100 µM.

What about the TGI [21] of the same compound?
Its TGI is > 100 µM.

And the GI50 [22]?
The GI50 was 33.2 µM.

What about the LC50 (concentration killing 50% of cells) [22] of the same compound?
The LC50 (concentration killing 50% of cells) was > 100 µM.

What about the TGI [22] of the same compound?
The TGI was > 100 µM.

And the GI50 [23]?
Its GI50 is 26.7 µM.

What about the GI50 [24] of the same compound?
The GI50 was 57.3 µM.

And the TGI [24]?
The TGI was > 100 µM.

And the GI50 [25]?
Its GI50 is 25.4 µM.

And the TGI [25]?
The TGI was > 100 µM.

And the CC50 [25, 30]?
The CC50 was > 100 µM.

And the GI50 [26]?
Its GI50 is > 100 µM.

And the TGI [26]?
The TGI was > 100 µM.

And the growth at 100 µM [27]?
The growth at 100 µM was 64%.

And the GI50 [28]?
Its GI50 is 47.1 µM.

What about the growth at 100 µM [29] of the same compound?
Its growth at 100 µM is 16%.
